Assay [1] in a line: Displacement of [3H]AMPA from AMPA receptor in rat cortical synaptical membrane. The assay is classed as cell membranes. (In a radioligand displacement assay an active substance lowers the binding of a labelled ligand.)
The target of assay [2] is Glutamate NMDA receptor. Nature of the assay: Displacement of [3H]glycine from NMDA receptor in rat cortical synaptical membrane. It counts as cell membranes.
A short description of assay [3]: Displacement of [3H]kainate from high affinity kainate receptor in rat cortical membrane. The assay is classed as cell membranes.
Assay [4] in a line: Antagonist activity at AMPA receptor in mouse cortical wedge assessed as inhibition of S-AMPA-induced membrane depolarization by electrophysiological assay. It counts as functional.
Assay [5] is described as follows: Antagonist activity at NMDA receptor in mouse cortical wedge assessed as inhibition of NMDA-induced membrane depolarization by electrophysiological assay. The assay is classed as functional.
Assay [6] is described as follows: Neuroprotective activity in organotypic Wistar rat hippocampal CA1 region slices assessed as protection from oxygen-deprivation-induced neuronal damage at 30 uM dosed during 30 mins insult and subsequent 24 hrs recovery period by propidium iodide staining-based fluorescence analysis (reference value: 57 +/- 8%). The assay is classed as functional.
In assay [7] the target is Glutamate NMDA receptor (Rattus norvegicus) (UniProt P35439+Q00959+Q00960+Q00961+Q62645+Q8VHN2+Q9R1M7). Nature of the assay: Displacement of [3H]glycine from NMDA receptor in rat cortical synaptical membrane at 100 uM. The assay is classed as cell membranes. In a few lines: (§1)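 Rat cortical membranes, test compound at 100 µM single concentration. Diluted in buffer from a 1 mM stock in 50% DMSO. Result given as percent inhibition of specific radioligand binding. Determinations were done in triplicate, 3–4 separate experiments.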

Assay [8] is filed under the species Mus musculus. Nature of the assay: Antagonist activity at NMDA receptor in mouse cortical wedge assessed as inhibition of NMDA-induced membrane depolarization at 10 uM by electrophysiological assay. The assay is classed as functional. The procedure, abridged: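 Mouse cortical wedge preparation; antagonism measured as inhibition of depolarization evoked by NMDA, with test compound at 10 µM.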

For assay [9], the species on record is Rattus norvegicus. In words: Displacement of [3H]kainate from kainate receptor in rat cortical membrane at 100 uM. It counts as cell membranes. In a few lines:
as §1

For assay [10], the species on record is Rattus norvegicus. In words: Displacement of [3H]AMPA from AMPA receptor in rat cortical synaptical membrane at 100 uM. The assay is classed as cell membranes. In a few lines: as §1
A short description of assay [11]: Neuroprotective activity in organotypic Wistar rat hippocampal CA1 region slices assessed as protection from oxygen-deprivation-induced neuronal damage at 1 uM dosed during 30 mins insult and subsequent 24 hrs recovery period by propidium iodide staining-based fluorescence analysis (reference value: 57 +/- 8%). The assay is classed as functional.
Assay [12] deals with Mus musculus. Nature of the assay: Anticonvulsant activity in Swiss albino mouse assessed as protection from PTZ-induced seizures at 30 mg/kg, po administered 30 mins before PTZ challenge measured after 30 mins. The assay is classed as functional. The procedure, abridged: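 Male Swiss albino mice (23–30 g), housed 15 per cage, 23 ± 1 °C, 12 h light/dark. Test drug dispersed in 1% sodium carboxymethylcellulose and given orally in 10 ml/kg. PTZ given 90 mg/kg s.c. 30 min later. Clonic generalized convulsions scored over 30 min, expressed as % protection.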

Assay [13] relates to Hippocampus. In words: Neuroprotective activity in Wistar rat acute hippocampal CA1 region slices assessed as protection from oxygen glucose deprivation-induced anoxic depolarization at 5 uM administered 15 mins before and during 7 mins oxygen glucose deprivation challenge. The assay is classed as functional. In a few lines: (§2)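 Acute rat hippocampal slices superfused with aCSF, compound in DMSO (final under 0.001%). Applied 15 min before and during 7-min OGD. Anoxic depolarization recorded in CA1 as negative DC voltage shift, with loss of fepsp followed on reperfusion with oxygenated glucose-containing aCSF. n = 3 (1 µM) or 6 (5 µM).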

Assay [14] can be described thus: Antagonist activity at kainate receptor in Wistar rat acute hippocampal CA1 region slices assessed as reduction of kainate-induced field excitatory postsynaptic potential suppression at 1 uM by electrophysiological analysis relative to untreated pre-drug level (reference value: 52.1 +/- 15.3%). It counts as functional, Hippocampus. On the set-up: scale not given: the % may be the effect or the level left.

In assay [15] the test system is Hippocampus. Nature of the assay: Neuroprotective activity in Wistar rat hippocampal CA1 region assessed as change in field excitatory postsynaptic potential at basal conditions at 1 to 5 uM by electrophysiological analysis. The assay is classed as functional, tissue-based.
In assay [16] the test system is Hippocampus. Nature of the assay: Neuroprotective activity in Wistar rat acute hippocampal CA1 region assessed as protection from oxygen glucose deprivation-induced anoxia depolarization at 1 uM administered 15 mins before and during 7 mins oxygen-deprivation challenge. It counts as functional, tissue-based. The procedure, abridged:
as §2

Assay [17] can be described thus: Antagonist activity at kainate receptor in Wistar rat acute hippocampal CA1 region slices assessed as reduction in field excitatory postsynaptic potential amplitude at basal conditions at 5 uM by electrophysiological analysis. The assay is classed as functional. Particulars: Hippocampus.
Assay [18] in a line: Antagonist activity at kainate receptor in Wistar rat acute hippocampal CA1 region slices assessed as reduction in field excitatory postsynaptic potential amplitude at basal conditions at 1 uM by electrophysiological analysis. The assay is classed as functional. The note with it: Hippocampus.

This is an account of results in ChEMBL document CHEMBL2046273, “3-Hydroxy-1H-quinazoline-2,4-dione derivatives as new antagonists at ionotropic glutamate receptors: molecular modeling and pharmacological studies” (Eur J Med Chem, 2012).

The source made the active and inactive calls. No cut-off for these calls is given here. Some results are limits rather than exact numbers.

As a reminder, the Ki is the dissociation constant of the complex between target and ligand, obtained from inhibition or displacement. As a reminder, the IC50 is the concentration that gives 50% inhibition. Consider `O=c1[nH]c2cc(Cl)c([N+](=O)[O-])cc2c(=O)n1O`, for which the Ki in assay [1] came to 1.3 µM; in [2] it was 1.1 µM. The compound also had an IC50 in [3] of 19.1 µM.

For `O=Cc1ccn(-c2cc3c(=O)n(O)c(=O)[nH]c3cc2C(F)(F)F)c1`, the IC50 in assay [4] amounted to 1.5 µM; in [5] it was 7 µM; in assay [3] it was 4.2 µM. For the same compound, the Ki in [1] is 0.72 µM; in [2] it was 0.8 µM.

With `O=c1[nH]c2cc(C(F)(F)F)ccc2c(=O)n1O`, the Ki was found to be 4.8 µM in [1] and 0.85 µM in [2]. Moreover, the IC50 in assay [3] is 37.6 µM.

For the compound `Nc1cc2c(=O)n(O)c(=O)[nH]c2cc1C(F)(F)F`, the Ki in assay [1] and in assay [2] was 6.1 µM in each case. The IC50 in assay [3] came out at 32 µM.

Usually inhibition stands for the percentage by which the read-out fell short of the control. With `NS(=O)(=O)c1cccc2c1c([N+](=O)[O-])cc1nc(O)c(O)nc12` [NBQX], the Activity in assay [6] is given as 20%. Besides, the IC50 is 0.2 µM in [4] and 7 µM in assay [3]. For the same compound, in assay [1], the Ki was 0.07 µM. Moreover, in assay [7], the Imax worked out at 3%. In addition, the inhibition result in assay [8] was “inactive”.

As to `O=c1[nH]c2cc(C(F)(F)F)c(-n3cccc3)cc2c(=O)n1O`, the Imax in assay [9] was 10%; in assay [7] it was 32%. This compound came in with a Ki in [1] of 126 µM.

On to `O=C(O)c1ccn(-c2cc3c(=O)n(O)c(=O)[nH]c3cc2C(F)(F)F)c1`, for which the figures for the IC50 in assay [4], in assay [5] and in assay [3] were 2.9 µM, > 50 µM and 17.3 µM, respectively. Also, the Ki in [1] came to 0.46 µM; in assay [2], 5.1 µM.

On to `O=C(O)c1ccccc1C(=O)Nc1cc2c(=O)n(O)c(=O)[nH]c2cc1C(F)(F)F`, for which the figures for the Imax in assay [10] and in assay [7] were 8% and 10%, respectively. This compound returned an IC50 in assay [3] of 25 µM.

Consider `COn1c(=O)[nH]c2cc(C(F)(F)F)c(-n3cnnc3)cc2c1=O`, for which the Imax worked out at 0% in [9] and 21% in assay [7]. The compound further registered a Ki in [1] of 20 µM.

For the compound `O=c1[nH]c2cc(C(F)(F)F)c(-n3cnnc3)cc2c(=O)n1O`, the Activity in [11] was determined as 29%; in [12], 65.5%. In assay [2], the Ki amounted to 6.5 µM.

On to `O=c1[nH]c2cc(C(F)(F)F)c([N+](=O)[O-])cc2c(=O)n1O`, for which the Ki in assay [1] was 0.26 µM; in assay [2], 1.3 µM. The compound further showed an IC50 in assay [3] of 7 µM.

As for `O=C(O)c1ccccc1C(=O)Nc1cc2c(=O)n(O)c(=O)[nH]c2cc1Cl`, the Activity in [13] stood at 92.2%; in assay [14], 85.8%. The result in [15] was Active. The result in assay [16] was inactive. In addition, the inhibition at 5 µM in assay [17] was 39.6%. Besides, the inhibition at 1 µM in assay [18] was found to be 19.2%.

For `O=C(O)c1cc(O)c2c(Cl)cc(Cl)cc2n1`, the IC50 worked out at 52 µM in assay [4] and 4.7 µM in assay [5]. In addition, the figures for the Imax in [10] and in assay [9] were 5% and 8%, respectively. Besides, the Ki in assay [2] worked out at 0.08 µM.
